Dynein transport: inhibitors of GR-EGFP nuclear translocation, primary screen, dynein cargo transport inhibitor project, imaging, high-content, 3617.4 mouse cells | test concentration mostly 20 µM; stimulated with dexamethasone, 1 µM; hits give low values | AID 1381, 2008 | z-score, hits read low | 220,000 tested, 0.47% active;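 active = plate z-score of nuclear minus cytoplasmic receptor signal below a set negative limit, without overly bright fluorescence or cell loss, cut at about -3.5 in these data, passing the limit was not always enough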;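 also: z-score of nuclear minus cytoplasmic ring GR-EGFP intensity difference per well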
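Schedule: 48 h induction, then 1 h compound, then 30 min agonist, 37 °C. Buffer or medium: tetracycline-free induction medium containing charcoal-stripped FBS. Reagent: 1.0 µM final dexamethasone stimulus. Evaluation: nuclear versus cytoplasmic GR-EGFP signal, averaged per well. Signal: high-content fluorescence imaging after fixation.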
L major viab: Leishmania major promastigote growth inhibition, primary screen. inhibition, % at 10 µM. Leishmania major promastigotes, resazurin fluorescence viability. 200,000 tested, 9% active. AID 1063, 2008; in the data active = inhibition above about 50%;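 also: promastigotes grown with compound for 44 hours at 28 °C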
bCat nuc transl: modulators of beta-catenin nuclear translocation, primary screen, imaging, HeLa cells, immunofluorescence, high-content | AID 1665, 2009 | nuclear translocation activity, % at 5 µM | 190,000 tested, 0.3% active;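 active = nuclear translocation activity above 50% at 5 µM, with a well cell count of 50 or more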;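 also: per-cell ratio of nuclear to cytoplasmic median beta-catenin stain intensity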
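test system = HeLa cells, endogenous beta-catenin | dosing = single 5 µM dose plus 0.02–20 µM confirmation series | times = compound treatment 24 h, 37°C, 5% CO2 | technique = beta-catenin immunofluorescence imaging with DAPI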
MT stabilize HCS: microtubule stabilizers in HeLa cells, primary screen, imaging, high-content imaging | HeLa tubulin immunostaining HCS, 24 h; share of cells brighter than vehicle mean+2SD | % tubulin-high responders, % at 10 µM | 200,000 tested, 0.83% active;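 active = plate Z-score above 3 for both tubulin-high and condensed-nucleus cell shares, with cell loss under 80%, at 10 µM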;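 also: anti alpha tubulin signal scored within the nucleus-defined area of each cell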
Autophagy HCS: autophagy modulators in MEF cells, primary screen, imaging, high-content, MEF GFP-LC3. 190,000 tested, 0.98% active. MEF GFP-LC3 puncta imaging; test concentration mostly 10 µM. calls only at 10 µM (by protocol);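 active = percentage of spot-positive cells more than 3 SD above its plate mean, without a fluorescence outlier flag or 80% toxicity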
CHOP inhibitor: inhibitors of CHOP promoter induction, primary screen, cell-based, unfolded protein response, luciferase reporter | CHO-K1 CHOP-promoter luciferase, tunicamycin-induced, 15-18 h | AID 2732, 2010 | inhibition, % at 10 µM | 220,000 tested, 3.8% active;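 active = compounds that reduced the stress-induced luciferase reporter signal by more than about 70% of percent inhibition, limit read from the data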
Large screens that a line does not name were inactive. This is a sample that favours compounds with a hit; in the whole collection about 12% have one here.

c1ccc(CN2CCN(C(c3ccccc3)c3nnnn3Cc3ccccc3)CC2)cc1 (stereo unspecified)	none
CCOC(=O)c1cc(NC(=O)Nc2ccccn2)c(C)nc1C	none
Cc1ccc(N/C=C/C(=O)C(C)(C)C)c(O)c1	CHOP inhibitor 85.6 (no result: bCat nuc transl)
COc1ccc(NC(=O)c2cc3c(Cl)nc4ccccc4c3s2)cc1OC	none
CN(C)c1ccc(/C=C/C(O)=C2/C(=O)N(C)C3(C)CC2c2ccccc2O3)cc1 (stereo unspecified)	L major viab 66
CCOC(=O)c1ccc(-c2ccc(/C=N/NC(=O)CN(c3cccc(C)c3)S(C)(=O)=O)o2)cc1	CHOP inhibitor 79
COn1c(SCc2ccc(C)cc2C)nc2ccccc2c1=O	bCat nuc transl 50.6, MT stabilize HCS 40.7
CCOc1ccc(/C=C/c2c([N+](=O)[O-])c(=O)n(C)c(=O)n2C)cc1	L major viab 65.2
Cc1ccccc1-n1c(SCC(=O)N2CCN(c3ccccc3)CC2)nnc1-c1ccncc1	L major viab 62.1
COc1ccc(NC(=S)NC(NC(=O)c2cccc(Cl)c2)C(Cl)(Cl)Cl)c([N+](=O)[O-])c1 (stereo unspecified)	L major viab 94, Autophagy HCS active
Nc1nc(NCCCN2CCOCC2)nc(Nc2ccc(Cl)cc2)c1[N+](=O)[O-]	none (no result: L major viab, MT stabilize HCS, Autophagy HCS)
O=C(NC1CCCC1)C(c1ccncc1)N(Cc1ccco1)C(=O)c1ccc(-c2ccccc2)[nH]1 (stereo unspecified)	L major viab 94
CC1CC(OCC(O)C[N+]2(C)CCOCC2)CC(C)(C)C1 (stereo unspecified)	none
O=C(CCN1CCCCC1)Nc1ccccc1	none
C=CCOC(=O)C1=C[C@@H](c2ccc3c(c2)OCO3)C[C@@H](OCc2ccc(CO)cc2)O1	none
Cc1c(-c2ccc(/C=N/NC(=O)C(=O)Nc3ccccc3F)o2)cccc1[N+](=O)[O-]	none (no result: L major viab, MT stabilize HCS, Autophagy HCS)
O=[N+]([O-])c1ccc(-c2nnc(CNC3CCCC3)o2)cc1	none
COc1ccc(/C=C2\SC(=N)N(c3nccs3)C2=O)cc1OC	L major viab 97
Cc1cccc(NC(=S)N(CCN(C)C)Cc2cc3cc(C)cc(C)c3[nH]c2=O)c1	L major viab 98
CO/N=C(\c1nonc1N)N1CCN(c2ccc([N+](=O)[O-])cc2Cl)CC1	CHOP inhibitor 73
COCCN1Cc2cccc(C(=O)Nc3ccc(-c4nc5ccccc5[nH]4)cc3)c2C1=O	none
N#Cc1cnn2c(-c3ccc(Cl)cc3Cl)ccnc12	none
COc1ccc(CCNC(=O)C2CCC(=O)N2CCc2ccccc2)cc1OC (stereo unspecified)	none
Cc1c(C(C)(C(=O)O)c2c(C)n(C)c3ccccc23)c2ccccc2n1C	none (no result: L major viab, MT stabilize HCS, Autophagy HCS)
CC(C)(C)CC(C)(C)NC(=S)NC1CCN(Cc2ccccc2)CC1	L major viab 89, CHOP inhibitor 71
CCOC(CCc1c(C)nc(NC(C)=O)[nH]c1=O)OCC	none (no result: L major viab, MT stabilize HCS, Autophagy HCS)
COc1ccccc1NC(=O)N1CCC(c2nc3cc(C)c(C)cc3[nH]2)CC1	MT stabilize HCS 18, Autophagy HCS active (no result: CHOP inhibitor)
CCN(CC)c1ccc(C=C2C(=O)OC(c3ccccc3)OC2=O)cc1 (stereo unspecified)	none
O=C(c1cccc(F)c1)N1CCN(c2cc(N3CCCCC3)c(F)cc2[N+](=O)[O-])CC1	CHOP inhibitor 73
CC1=CC(=NOC(=O)c2cccc([N+](=O)[O-])c2)C=C(C)C1=O	L major viab 100
O=c1nc(N/N=C/c2ccccn2)cn[nH]1	L major viab 98
O=C(CC1=NC2(CCCC2)Cc2ccccc21)N1CCOCC1	none
CCCSc1nc2c(cnn2-c2ccc(F)cc2)c(=O)[nH]1	CHOP inhibitor 79.0 (no result: Autophagy HCS)
Cc1noc(NS(=O)(=O)c2ccc(NC(=O)C(CC(C)C)N3C(=O)c4ccccc4C3=O)cc2)c1C (stereo unspecified)	none (no result: L major viab, MT stabilize HCS, Autophagy HCS)
Clc1nc(NCc2ccco2)nc(N2CCCCC2)n1	none
Cc1ccc(N2C(=O)c3cccc4c([N+](=O)[O-])ccc(c34)C2=O)c2cccnc12	bCat nuc transl 52, CHOP inhibitor 95 (no result: L major viab, MT stabilize HCS, Autophagy HCS)
CCOc1cc(C=O)c(Br)cc1OC1CCCC1	L major viab 83
CCOP(=O)(OCC)C(Nc1ccc(C)cc1)c1ccco1 (stereo unspecified)	none
C=CCn1c(SCC(=O)N2CCOCC2)nc2sc3c(c2c1=O)CCCC3	Autophagy HCS active (no result: bCat nuc transl)
COc1ccc(NC(=O)c2c(Cl)nc3ccccn23)cc1	none
Nc1c(C(=O)Nc2nccs2)sc2nc(-c3cccs3)cc(C(F)(F)F)c12	Autophagy HCS active

Screening data: PubChem, several laboratories
